Key:
Format in all cases: functional, cell-based
Settings in all cases: Homo sapiens
[1] = tested on: MES-SA; assay: The compound was evaluated for the growth inhibition of MES-SA uterine tumor cell lines using MTT assay.
Procedure, shortened: (§1)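 MTT assay: MES-SA (uterine tumor) or P-gp-overexpressing MES-SA/Dx5 cells seeded at 80,000 cells/mL, grown 24 h at 37 C in humidified 5% CO2, then drug-exposed at serial dilutions for 72 h. MTT (5 mg/mL stock in PBS) added for 3 h, formazan dissolved in 0.1 N HCl-isopropanol, absorbance read at 570 nm. IC50 from plotted data, mean of 8-16 determinations.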

[2] = tested on: MES-SA/Dx5; assay: The compound was evaluated for the growth inhibition of Dx5 w/PSC cell lines using MTT assay.; procedure, shortened: as §1
[3] = tested on: MES-SA/Dx5; assay: The compound was evaluated for the growth inhibition of Dx5 cell lines using MTT assay.; procedure, shortened: as §1

Row | SMILES | IC50 [1] | IC50 [2] | IC50 [3]
1 | CC(=O)O[C@H]1C(=O)[C@@]2(C)[C@H]([C@H](OC(=O)c3ccccc3)[C@]3(O)C[C@H](OC(=O)[C@H](O)[C@@H](NC(=O)c4ccccc4)c4ccccc4)C(C)=C1C3(C)C)[C@]1(OC(C)=O)CO[C@@H]1C[C@@H]2O [PACLITAXEL] | 0.6 nM | 0.3 nM | 2700 nM
2 | COc1cccc2c1C(=O)c1c(O)c3c(c(O)c1C2=O)C[C@@](O)(C(C)=O)C[C@@H]3OC1CC(NC(=O)CCC(=O)NCCC(=O)O[C@@H]2C[C@@H]3OC[C@]3(OC(C)=O)C3[C@@H](OC(=O)c4ccccc4)[C@@]4(O)C[C@@H](OC(=O)[C@@H](O)[C@H](NC(=O)c5ccccc5)c5ccccc5)C(C)=C([C@H](OC(C)=O)C(=O)[C@]32C)C4(C)C)C(O)C(C)O1 (stereo partly specified) | 700 nM |  | > 50000 nM
3 | COc1cccc2c1C(=O)c1c(O)c3c(c(O)c1C2=O)C[C@@](O)(C(C)=O)C[C@@H]3OC1CC(NC(=O)CCCC(=O)NCCC(=O)O[C@@H]2C[C@@H]3OC[C@]3(OC(C)=O)C3[C@@H](OC(=O)c4ccccc4)[C@@]4(O)C[C@@H](OC(=O)[C@@H](O)[C@H](NC(=O)c5ccccc5)c5ccccc5)C(C)=C([C@H](OC(C)=O)C(=O)[C@]32C)C4(C)C)C(O)C(C)O1 (stereo partly specified) | 950 nM | 1100 nM | > 50000 nM
4 | COc1cccc2c1C(=O)c1c(O)c3c(c(O)c1C2=O)C[C@@](O)(C(C)=O)C[C@@H]3O[C@H]1C[C@H](N)[C@H](O)[C@H](C)O1 [DAUNORUBICIN] | 21 nM | 14 nM | 2000 nM
5 | COc1cccc2c1C(=O)c1c(O)c3c(c(O)c1C2=O)C[C@@](O)(C(C)=O)C[C@@H]3OC1CC(NC(=O)c2ccccc2C(=O)NCCC(=O)O[C@@H]2C[C@@H]3OC[C@]3(OC(C)=O)C3[C@@H](OC(=O)c4ccccc4)[C@@]4(O)C[C@@H](OC(=O)[C@@H](O)[C@H](NC(=O)c5ccccc5)c5ccccc5)C(C)=C([C@H](OC(C)=O)C(=O)[C@]32C)C4(C)C)C(O)C(C)O1 (stereo partly specified) | 99 nM | 36 nM | 16000 nM
6 | CC(=O)O[C@H]1C(=O)[C@@]2(C)C([C@H](OC(=O)c3ccccc3)[C@]3(O)C[C@H](OC(=O)[C@H](O)[C@@H](NC(=O)c4ccccc4)c4ccccc4)C(C)=C1C3(C)C)[C@]1(OC(C)=O)CO[C@@H]1C[C@@H]2O.COc1cccc2c1C(=O)c1c(O)c3c(c(O)c1C2=O)C[C@@](O)(C(C)=O)C[C@@H]3OC1CC(N)C(O)C(C)O1 (stereo partly specified) [MIXTURE OF DAUNORUBICIN AND PACLITAXEL] | 11 nM |  | 1000 nM
7 | COc1cccc2c1C(=O)c1c(O)c3c(c(O)c1C2=O)C[C@@](O)(C(C)=O)C[C@@H]3OC1CC(NC(=O)c2ccc(C(=O)NCCC(=O)O[C@@H]3C[C@@H]4OC[C@]4(OC(C)=O)C4[C@@H](OC(=O)c5ccccc5)[C@@]5(O)C[C@@H](OC(=O)[C@@H](O)[C@H](NC(=O)c6ccccc6)c6ccccc6)C(C)=C([C@H](OC(C)=O)C(=O)[C@]43C)C5(C)C)cc2)C(O)C(C)O1 (stereo partly specified) | 1000 nM | 1000 nM | 10000 nM
8 | COc1cccc2c1C(=O)c1c(O)c3c(c(O)c1C2=O)C[C@@](O)(C(C)=O)C[C@@H]3OC1CC(NC(=O)CCCCC(=O)NCCC(=O)O[C@@H]2C[C@@H]3OC[C@]3(OC(C)=O)C3[C@@H](OC(=O)c4ccccc4)[C@@]4(O)C[C@@H](OC(=O)[C@@H](O)[C@H](NC(=O)c5ccccc5)c5ccccc5)C(C)=C([C@H](OC(C)=O)C(=O)[C@]32C)C4(C)C)C(O)C(C)O1 (stereo partly specified) | 2300 nM |  | > 50000 nM
